# Data reported in ChEMBL document CHEMBL4038305, “Benzoxaborole Antimalarial Agents. Part 5. Lead Optimization of Novel Amide Pyrazinyloxy Benzoxaboroles and Identification of a Preclinical Candidate” (J Med Chem, 2017).
# Columns and labels:
# Plasmodium berghei [1] = experiment: Antimalarial activity against Plasmodium berghei infected in Swiss Webster mouse assessed as mouse survival rate at 200 mg/kg administered once daily via oral gavage for 4 consecutive days beginning 1 hr after infection measured on day 8 post infection relative to control; type: functional
# Procedure, shortened: (§1)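 P. berghei-infected erythrocytes taken from a previously infected mouse were injected intraperitoneally. Oral dosing, once daily for 4 consecutive days, began 1 h after infection, in polyethylene glycol 300/propylene glycol/water (55/25/20 by weight). Chloroquine at 30 mg/kg was the positive control, with a vehicle-only group. Percent survival was recorded daily from day 4 to day 20.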
# Plasmodium berghei [2] = experiment: Antimalarial activity against Plasmodium berghei infected in Swiss Webster mouse assessed as mouse survival rate at 3 mg/kg administered once daily via oral gavage for 4 consecutive days beginning 1 hr after infection measured on day 7 post infection relative to control; type: functional; procedure, shortened: as §1
# Plasmodium berghei [3] = experiment: Antimalarial activity against Plasmodium berghei infected in Swiss Webster mouse assessed as mouse survival rate at 100 mg/kg administered once daily via oral gavage for 4 consecutive days beginning 1 hr after infection measured on day 5 post infection relative to control; type: functional
# Procedure, shortened: (§2)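 Mice given an intraperitoneal injection of P. berghei-infected erythrocytes taken from a previously infected animal. Oral dosing once daily for 4 consecutive days, starting 1 h after infection. Vehicle: polyethylene glycol 300/propylene glycol/water (weight ratio 55/25/20). Percent survival recorded daily from day 4 to day 20. Chloroquine 30 mg/kg and vehicle-only groups served as controls.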
# Plasmodium berghei [4] = experiment: Antimalarial activity against Plasmodium berghei infected in Swiss Webster mouse assessed as mouse survival rate at 200 mg/kg administered once daily via oral gavage for 4 consecutive days beginning 1 hr after infection measured on day 9 post infection relative to control; type: functional; procedure, shortened: as §1
# Plasmodium berghei [5] = experiment: Antimalarial activity against Plasmodium berghei infected in Swiss Webster mouse assessed as mouse survival rate at 3 mg/kg administered once daily via oral gavage for 4 consecutive days beginning 1 hr after infection measured on day 4 post infection relative to control; type: functional; procedure, shortened: as §1
# Plasmodium berghei [6] = experiment: Antimalarial activity against Plasmodium berghei infected in Swiss Webster mouse assessed as mouse survival rate at 3 mg/kg administered once daily via oral gavage for 4 consecutive days beginning 1 hr after infection measured on day 5 post infection relative to control; type: functional; procedure, shortened: as §1
# Plasmodium berghei [7] = experiment: Antimalarial activity against Plasmodium berghei infected in Swiss Webster mouse assessed as mouse survival rate at 200 mg/kg administered once daily via oral gavage for 4 consecutive days beginning 1 hr after infection measured on day 11 post infection relative to control; type: functional; procedure, shortened: as §1
# Plasmodium berghei [8] = experiment: Antimalarial activity against Plasmodium berghei infected in Swiss Webster mouse assessed as mouse survival rate at 200 mg/kg administered once daily via oral gavage for 4 consecutive days beginning 1 hr after infection measured on day 6 post infection relative to control; type: functional; procedure, shortened: as §1
# Plasmodium berghei [9] = experiment: Antimalarial activity against Plasmodium berghei infected in Swiss Webster mouse assessed as mouse survival rate at 11 mg/kg administered once daily via oral gavage for 4 consecutive days beginning 1 hr after infection measured on day 4 post infection relative to control; type: functional; procedure, shortened: as §1
# Plasmodium berghei [10] = experiment: Antimalarial activity against Plasmodium berghei infected in Swiss Webster mouse assessed as mouse survival rate at 200 mg/kg administered once daily via oral gavage for 4 consecutive days beginning 1 hr after infection measured on day 10 post infection relative to control; type: functional; procedure, shortened: as §1
# Plasmodium falciparum [11] = experiment: Antimalarial activity against chloroquine-resistant Plasmodium falciparum W2 infected in human erythrocytes after 48 hrs by YOYO-1 dye based flow cytometric analysis; type: functional, cell-based; details: W2, 48 h
# Procedure, shortened: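 P. falciparum W2 cultures were exposed to the compound for 48 h, with artemisinin and chloroquine as reference controls. IC50 was taken from two independent replicates.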
# Plasmodium berghei [12] = experiment: Antimalarial activity against Plasmodium berghei infected in Swiss Webster mouse assessed as mouse survival rate at 200 mg/kg administered once daily via oral gavage for 4 consecutive days beginning 1 hr after infection measured on day 4 post infection relative to control; type: functional; procedure, shortened: as §1
# Plasmodium berghei [13] = experiment: Antimalarial activity against Plasmodium berghei infected in Swiss Webster mouse assessed as mouse survival rate at 11 mg/kg administered once daily via oral gavage for 4 consecutive days beginning 1 hr after infection measured on day 7 post infection relative to control; type: functional; procedure, shortened: as §1
# Plasmodium berghei [14] = experiment: Antimalarial activity against Plasmodium berghei infected in Swiss Webster mouse assessed as mouse survival rate at 200 mg/kg administered once daily via oral gavage for 4 consecutive days beginning 1 hr after infection measured on day 5 post infection relative to control; type: functional; procedure, shortened: as §1
# Plasmodium berghei [15] = experiment: Antimalarial activity against Plasmodium berghei infected in Swiss Webster mouse assessed as mouse survival rate at 100 mg/kg administered once daily via oral gavage for 4 consecutive days beginning 1 hr after infection measured on day 9 post infection relative to control; type: functional; procedure, shortened: as §2
# Plasmodium berghei [16] = experiment: Antimalarial activity against Plasmodium berghei infected in Swiss Webster mouse assessed as mouse survival rate administered once daily via oral gavage for 4 consecutive days beginning 1 hr after infection measured on day 4 post infection; type: functional; procedure, shortened: as §2
# Plasmodium berghei [17] = experiment: Antimalarial activity against Plasmodium berghei infected in Swiss Webster mouse assessed as mouse survival rate at 1 mg/kg administered once daily via oral gavage for 4 consecutive days beginning 1 hr after infection measured on day 4 post infection relative to control; type: functional; procedure, shortened: as §2
# Plasmodium falciparum [18] = experiment: Antimalarial activity against chloroquine-sensitive Plasmodium falciparum 3D7 infected in human erythrocytes assessed as reduction in [3H]-hypoxanthine incorporation preincubated for 24 hrs followed by [3H]-hypoxanthine addition measured after 24 hrs by scintillation counting method; type: functional, cell-based
# Procedure, shortened: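 P. falciparum 3D7 cultures were exposed to the compound for 48 h, with atovaquone as the reference control. IC50 was taken from three replicates.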
# Plasmodium berghei [19] = experiment: Antimalarial activity against Plasmodium berghei infected in Swiss Webster mouse assessed as mouse survival rate at 33 mg/kg administered once daily via oral gavage for 4 consecutive days beginning 1 hr after infection measured on day 6 post infection relative to control; type: functional; procedure, shortened: as §1
# Plasmodium berghei [20] = experiment: Antimalarial activity against Plasmodium berghei infected in Swiss Webster mouse assessed as mouse survival rate at 33 mg/kg administered once daily via oral gavage for 4 consecutive days beginning 1 hr after infection measured on day 7 post infection relative to control; type: functional; procedure, shortened: as §1
# Plasmodium berghei [21] = experiment: Antimalarial activity against Plasmodium berghei infected in Swiss Webster mouse assessed as mouse survival rate at 100 mg/kg administered once daily via oral gavage for 4 consecutive days beginning 1 hr after infection measured on day 4 post infection relative to control; type: functional; procedure, shortened: as §2
# Plasmodium berghei [22] = experiment: Antimalarial activity against Plasmodium berghei infected in Swiss Webster mouse assessed as mouse survival rate at 1 mg/kg administered once daily via oral gavage for 4 consecutive days beginning 1 hr after infection measured on day 6 post infection relative to control; type: functional; procedure, shortened: as §2
# Plasmodium berghei [23] = experiment: Antimalarial activity against Plasmodium berghei infected in Swiss Webster mouse assessed as mouse survival rate at 200 mg/kg administered once daily via oral gavage for 4 consecutive days beginning 1 hr after infection measured on day 7 post infection relative to control; type: functional; procedure, shortened: as §1
# Plasmodium berghei [24] = experiment: Antimalarial activity against Plasmodium berghei infected in Swiss Webster mouse assessed as mouse survival rate at 100 mg/kg administered once daily via oral gavage for 4 consecutive days beginning 1 hr after infection measured on day 7 post infection relative to control; type: functional; procedure, shortened: as §2
# Plasmodium berghei [25] = experiment: Antimalarial activity against Plasmodium berghei infected in Swiss Webster mouse assessed as mouse survival rate at 1 mg/kg administered once daily via oral gavage for 4 consecutive days beginning 1 hr after infection measured on day 5 post infection relative to control; type: functional; procedure, shortened: as §2
# Plasmodium berghei [26] = experiment: Antimalarial activity against Plasmodium berghei infected in Swiss Webster mouse assessed as mouse survival rate at 33 mg/kg administered once daily via oral gavage for 4 consecutive days beginning 1 hr after infection measured on day 4 post infection relative to control; type: functional; procedure, shortened: as §1
# Plasmodium berghei [27] = experiment: Antimalarial activity against Plasmodium berghei infected in Swiss Webster mouse assessed as mouse survival rate at 3.7 mg/kg administered once daily via oral gavage for 4 consecutive days beginning 1 hr after infection measured on day 5 post infection relative to control; type: functional; procedure, shortened: as §1
# Plasmodium berghei [28] = experiment: Antimalarial activity against Plasmodium berghei infected in Swiss Webster mouse assessed as mouse survival rate at 100 mg/kg administered once daily via oral gavage for 4 consecutive days beginning 1 hr after infection measured on day 6 post infection relative to control; type: functional; procedure, shortened: as §2
# Plasmodium berghei [29] = experiment: Antimalarial activity against Plasmodium berghei infected in Swiss Webster mouse assessed as mouse survival rate at 33 mg/kg administered once daily via oral gavage for 4 consecutive days beginning 1 hr after infection measured on day 5 post infection relative to control; type: functional; procedure, shortened: as §1
# Plasmodium berghei [30] = experiment: Antimalarial activity against Plasmodium berghei infected in Swiss Webster mouse assessed as mouse survival rate at 100 mg/kg administered once daily via oral gavage for 4 consecutive days beginning 1 hr after infection measured on day 8 post infection relative to control; type: functional; procedure, shortened: as §2
# Plasmodium berghei [31] = experiment: Antimalarial activity against Plasmodium berghei infected in Swiss Webster mouse assessed as mouse survival rate at 1 mg/kg administered once daily via oral gavage for 4 consecutive days beginning 1 hr after infection measured on day 7 post infection relative to control; type: functional; procedure, shortened: as §2
# Plasmodium berghei [32] = experiment: Antimalarial activity against Plasmodium berghei infected in Swiss Webster mouse assessed as mouse survival rate at 11 mg/kg administered once daily via oral gavage for 4 consecutive days beginning 1 hr after infection measured on day 6 post infection relative to control; type: functional; procedure, shortened: as §1
# Plasmodium berghei [33] = experiment: Antimalarial activity against Plasmodium berghei infected in Swiss Webster mouse assessed as mouse survival rate at 3 mg/kg administered once daily via oral gavage for 4 consecutive days beginning 1 hr after infection measured on day 6 post infection relative to control; type: functional; procedure, shortened: as §1
compound,measurement,setting,value
CC[C@H](CO)NC(=O)c1cnc(Oc2ccc3c(c2C)B(O)OC3)cn1,survival at 200 mg/kg,Plasmodium berghei [1],100%
same,survival at 3 mg/kg,Plasmodium berghei [2],0%
same,survival at 100 mg/kg,Plasmodium berghei [3],100%
same,survival at 200 mg/kg,Plasmodium berghei [4],60%
same,survival at 3 mg/kg,Plasmodium berghei [5],100%
same,survival at 3 mg/kg,Plasmodium berghei [6],100%
same,survival at 200 mg/kg,Plasmodium berghei [7],0%
same,survival at 200 mg/kg,Plasmodium berghei [8],100%
same,survival at 11 mg/kg,Plasmodium berghei [9],100%
same,survival at 200 mg/kg,Plasmodium berghei [10],20%
same,IC50,Plasmodium falciparum [11],136 nM
same,survival at 200 mg/kg,Plasmodium berghei [12],100%
same,survival at 11 mg/kg,Plasmodium berghei [13],0%
same,survival at 200 mg/kg,Plasmodium berghei [14],100%
same,survival at 100 mg/kg,Plasmodium berghei [15],0%
same,ED90,Plasmodium berghei [16],43.3 mg/kg
same,survival at 1 mg/kg,Plasmodium berghei [17],100%
same,IC50,Plasmodium falciparum [18],403 nM
same,survival at 33 mg/kg,Plasmodium berghei [19],100%
same,survival at 33 mg/kg,Plasmodium berghei [20],0%
same,survival at 100 mg/kg,Plasmodium berghei [21],100%
same,survival at 1 mg/kg,Plasmodium berghei [22],100%
same,survival at 200 mg/kg,Plasmodium berghei [23],100%
same,survival at 100 mg/kg,Plasmodium berghei [24],100%
same,survival at 1 mg/kg,Plasmodium berghei [25],100%
same,survival at 33 mg/kg,Plasmodium berghei [26],100%
same,survival at 3.7 mg/kg,Plasmodium berghei [27],100%
same,survival at 100 mg/kg,Plasmodium berghei [28],100%
same,survival at 33 mg/kg,Plasmodium berghei [29],100%
same,survival at 100 mg/kg,Plasmodium berghei [30],80%
same,survival at 1 mg/kg,Plasmodium berghei [31],0%
same,survival at 11 mg/kg,Plasmodium berghei [32],100%
same,survival at 3 mg/kg,Plasmodium berghei [33],100%
